This is a sample that favours compounds with a hit; in the whole collection about 1.3% have one here.
TAG inh: reduces triacylglycerol accumulation in H9c2 cells | AID 651582 | inhibition, % at 12.5 µM | 230,000 tested, 0.66% active | Nile Red lipid (TAG) fluorescence; cells loaded with 200 µM oleic acid;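 active = pattern-corrected inhibition of lipid staining of at least 50% with the nuclear-stain viability signal not falling by more than 50%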;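 also: 0% = DMSO wells and 100% = triacsin C control wells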
LANA-H2A inh: blocks KSHV LANA binding to histone H2A/H2B; cell-free LANA-H2A/H2B peptide, fluorescence polarization; 320,000 tested, 0.6% active; AID 2629; Q9QR71; inhibition, % (no concentration beside the values); in the data active = inhibition mostly above about 10%, no sharp cut-off; inactive = mostly below about 6.7%
GSK3A inh: inhibitors of human GSK-3 alpha kinase; 320,000 tested, 0.1% active; P49840; AID 2650; ADP-Glo luminescence, 60 min; inhibition, % at 10 µM;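 active = more than half of replicates show inhibition above 20%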;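 also: GST-tagged GSK-3 alpha with peptide substrate and 25 µM ATP; 0% = DMSO neutral wells and 100% = GW8510 positive control wells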
STK33 inh: blocks human STK33 kinase activity | Q9BYT3 | purified STK33, MBP phosphorylation, ADP-Glo luminescence | inhibition, % at 10 µM | 320,000 tested, 0.073% active;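 active = inhibition at or above 25%, using the most active replicate where run in duplicate; inactive = inhibition below 25%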
GSK3B inh: inhibitors of human GSK3beta kinase; P49841; activity score (negative = inhibition), % at 10 µM; GST-GSK3beta kinase, ADP-Glo luminescence, 60 min; active compounds read low; 300,000 tested, 0.038% active; AID 2097;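 active = more than half of replicate wells score below -50%, meaning over 50% inhibition versus plate controls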;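 also: 0% = median DMSO wells and -100% = median GW8510 positive control wells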
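Assay system: GST-fused GSK3beta enzyme, cell-free / Medium: Tris pH 7.5 buffer with MgCl2, DTT, BSA, heparin / Also added: peptide substrate plus 25 µM ATP (final) / Compound: 10 µM single point / Timing: kinase reaction with compound 60 min at room temperature / Detection: ADP-Glo luminescence / Benchmarks: DMSO neutral wells and GW8510 at 20 µM as positive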
Hep lipid drop: modulators of hepatic lipid droplet formation | inhibition, % at 6.5 µM | AML12 mouse hepatocytes, oleate lipid droplets, BODIPY imaging | 240,000 tested, 0.4% active;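 active = lipid droplet intensity inhibited by at least 50%, with more than 500 cells counted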
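Material: mouse AML12 hepatocyte cell line, fixed after treatment; Timing: compound with oleate, overnight; Technique: high-content imaging of BODIPY-stained droplets and DAPI nuclei; Probe or stimulus: oleate, 100 µM final; Dosing: compound at 6.5 µM only.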
H9c2 TAG conf: confirmation of triacylglycerol accumulation inhibitors | shares compounds with TAG inh | 990 tested, 71% active | inhibition, % at 12.5 µM | H9c2 lipid accumulation, Nile Red fluorescence; cells loaded with 200 µM oleic acid;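 active = mean inhibition across replicates of 40% or more; inactive = mean inhibition below 40%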;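 also: plate controls were DMSO only wells for no effect and Triacsin C treated wells for full effect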
* hit, by the source's call; . = no result given.

SMILES	TAG inh	LANA-H2A inh	GSK3A inh	STK33 inh	GSK3B inh	Hep lipid drop	H9c2 TAG conf
Cc1ccc2nc(NC(=O)C3CCCN(S(=O)(=O)c4cccc5nonc45)C3)sc2c1 (centres undefined)	.	2.5	-0.6	0.5	7.9	5.0	.
O=C(Cc1ccccc1)NC(Nc1cccc2ccccc12)C(Cl)(Cl)Cl (centres undefined)	57.7*	-1.1	-3.5	0.7	-2.1	.	0.7
Cc1ccc(NC(=O)c2cc3ccccc3o2)cc1S(=O)(=O)N(C)C	70.4*	.	.	.	.	28.8	25.5
COC(=O)c1cc(=O)nc2sccn12	-8.0	0.4	0.4	-1.3	-1.3	-0.3	.
CCCC1(CCC)NC(=O)N(CC(=O)Nc2ccccc2OC)C1=O	23.5	-0.7	-1.1	-0.1	1.7	.	.
Cc1ccc(C(=O)Nc2nnc(NC(=S)Nc3ccccc3)s2)cc1	33.1	3.5	-9.7	-1.0	-1.9	21.4	.
COc1ccc(NC(=O)C2(C)Cc3c(-c4cccc(NC(C)=O)c4)ccnc3O2)cn1 (centres undefined)	58.0*	.	.	.	.	.	52.5*
CN1CCN(c2ccc(Cl)cc2NC(=O)c2nn(-c3ccccc3)c(=O)c3ccccc23)CC1	52.0*	.	.	.	0.2	.	27.4
COCCOC(=O)c1[nH]c2c(c1C)C(=O)CC(c1ccccc1)C2 (centres undefined)	80.4*	-8.7	0.7	-1.4	-5.8	-273.9	47.1*
COc1ccc(NC(=O)Nc2ccc3c(c2)CCC3)c(OC)c1	6.3	-3.1	0.3	0.0	2.5	-14.1	.
CC(=O)Nc1ccc(SC[C@H](CC(C)C)N2CCN(CC(C)C)CCC2=O)cc1	67.5*	-0.3	.	1.2	-0.6	-0.2	1.0
O=C(Nc1cccc(-c2csc(Nc3ccc(Cl)cc3)n2)c1)c1cc([N+](=O)[O-])cc(C(F)(F)F)c1	55.9*	-4.3	0.4	-2.4	0.0	22.7	50.4*
COc1cccc(C2c3cc4c(cc3OC(NNC(N)=O)C2C)OCO4)c1O (centres undefined)	61.6*	.	.	.	.	.	51.9*
COc1ccc(NC(=O)/C(C#N)=C/C=C/c2ccco2)cc1	.	-0.3	-1.5	-1.1	2.2	-49.7	.
Cc1cc(NC(=O)c2ccc(F)cc2F)n(-c2nc3ccccc3[nH]2)n1	.	-3.4	-1.5	-1.4	-4.1	.	.
CCN(CC)CCOC(=O)c1ccc(N/C=C(/C#N)c2nc(-c3cccc(OC)c3)cs2)cc1	23.6	1.7	-0.1	0.6	-2.9	-0.4	.
CC(=O)c1c(C)[nH]c(C(=O)CN2C(=O)NC3(CCCCC3)C2=O)c1C	-10.8	.	.	.	.	.	.
O=C(Nc1ccc(-c2csc(Nc3ccc(Cl)cc3)n2)cc1)c1cc([N+](=O)[O-])cc(C(F)(F)F)c1	50.8*	2.0	1.3	-0.5	1.1	8.9	57.4*
CCCNC(=O)C1CCN(S(=O)(=O)c2cccs2)CC1	10.7	-4.5	-2.0	-0.8	3.4	3.9	.
C[C@@H]1CN([C@H](C)CO)C(=O)c2cc(NC(=O)Nc3cccc4ccccc34)ccc2O[C@H]1CN(C)Cc1ccc(C(F)(F)F)cc1	9.6	.	.	.	.	.	.
Cc1cccn2c(=O)c3cc(C(=O)NC4CCCC4)c(=N)n(C4CCCC4)c3nc12	51.4*	0.6	1.4	2.2	-0.9	19.0	44.2*
CC(Oc1ccc(Cl)cc1)C(=O)Nc1ccc(S(=O)(=O)Nc2nccs2)cc1 (centres undefined)	.	3.3	-0.3	-1.1	-1.7	9.9	.
CCN1CCN(c2ncc3c(n2)CC(c2cc(OC)c(OC)c(OC)c2)CC3=O)CC1 (centres undefined)	60.2*	3.0	-3.9	-3.2	-1.5	-0.1	81.6*
CCCc1cc(C(=O)Nc2cccnc2)no1	1.5	-2.7	0.2	-0.2	-3.4	.	.
Cc1ccc(NC(=O)c2c(C(F)(F)F)nn(C)c2Cl)cc1C	.	-3.4	-1.3	-1.2	-1.5	.	.
SMILES	TAG inh	LANA-H2A inh	GSK3A inh	STK33 inh	GSK3B inh	Hep lipid drop	H9c2 TAG conf
Nc1ncnc2c1ncn2C1C=C(CO)C(O)C1O (centres undefined)	74.8*	.	.	.	.	.	75.6*
CC(C)N1CSC(=S)N(Cc2ccccc2)C1	68.9*	-1.5	-0.7	1.2	-2.6	-4.4	48.5*
COc1ccc(-c2cnnc(N/N=C/c3ccc(-c4ccc([N+](=O)[O-])cc4)o3)n2)cc1	63.2*	.	.	.	.	-15.2	61.0*
Cc1noc(C)c1-c1ccc2ncnc(NCC3CCCCN3C)c2c1 (centres undefined)	62.0*	1.5	-0.4	2.3	.	.	51.4*
O=C(Nc1ccc(F)cc1)c1cc(Cl)sc1Cl	52.2*	-2.0	-0.8	0.5	-1.1	17.1	-4.2
CCOC(=O)c1sc(N2C(=O)C(O)=C(C(=O)c3ccco3)C2c2cccc(Cl)c2)nc1C (centres undefined)	8.3	-3.0	-0.9	-0.3	0.3	-10.4	.
CCCOc1ccc(C(=O)CCC(=O)Nc2ccc(N3CCN(C)CC3)cc2)cc1	5.6	-0.4	1.1	-1.5	.	.	.
CCOc1ccc(NC(=O)Cn2nnc(-c3ccccc3NC(=O)C3CC3)n2)cc1	71.9*	-1.1	-0.8	-1.9	-0.2	.	39.8
COc1cc(OC)cc(C(=O)N2CC(=O)Nc3ccccc32)c1	57.8*	-4.3	1.3	-1.1	0.1	-150.1	63.3*
CCOc1ccc(C(=O)Nc2nnc(NC(=S)Nc3ccccc3)s2)cc1	50.7*	0.1	-1.0	-1.1	1.1	49.4	41.7*
O=C(CCn1ccc2cc(S(=O)(=O)N3CCCC3)ccc21)NCCc1ccccc1	.	0.3	.	-1.8	0.5	-2.1	.
COc1ccccc1CNC(=O)Nc1nc(C(N)CCc2ccccc2)cs1 (centres undefined)	57.4*	.	.	.	.	.	35.1
Cc1ccc(C(C(=O)NC2CCCC2)N(Cc2ccc3c(c2)OCO3)C(=O)c2snc(C(N)=O)c2N)cc1 (centres undefined)	-6.8	-1.8	-0.2	-1.1	-0.1	-3.2	.
COc1ccc(CC(=O)Nc2ccc(-c3ccc4nnc(C)n4n3)cc2)cc1OC	57.8*	2.4	7.4	0.4	-3.2	8.8	71.5*
Cn1nc(-c2ccc(Cl)cc2)c2cc(C(=O)NC3CC3)sc21	76.1*	-4.8	-2.3	-0.4	-1.6	.	70.1*
c1ccc(N=NC2=NN(c3ccccc3)CS2)cc1	95.6*	.	.	.	.	.	112.8*
COc1cccc(C(O)c2ncc(-c3cccc(F)c3)[nH]2)c1 (centres undefined)	11.0	.	.	.	.	.	.

From PubChem
